According to ChEMBL document CHEMBL1136753, “Optimization of 2-phenylaminoimidazo[4,5-h]isoquinolin-9-ones: orally active inhibitors of lck kinase” (J Med Chem, 2003):

How the values were obtained:
Jurkat = assay: Inhibition of Calcium release in jurkat cells; format: functional, cell-based; details: Homo sapiens
Outline: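 Jurkat cells loaded with Fluo-3, washed in HBSS with 1 mM CaCl₂, 1 mM MgCl₂, 10 mM HEPES, 2 mM probenecid, 1% FBS, pH 7.4. Final 3 × 10⁵ cells/mL. Compound added for 15 min at room temperature, then anti-CD3 (clone X35, final 0.25 µg/mL). FLIPR fluorescence followed for 13 min. Peak minus baseline plotted against concentration gives EC₅₀. Mean of two or more experiments in duplicate ± SD.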

[1] = target: Tyrosine-protein kinase Lck (Homo sapiens, UniProt P06239); assay: Inhibition of p56 Lck tyrosine kinase
tissue or blood = format: functional, tissue-based; details: Homo sapiens
Homo sapiens = species on record: Homo sapiens; assay: Inhibition of IL-2 production in human whole blood; format: functional

Sequence of Tyrosine-protein kinase Lck (P06239 whole entry): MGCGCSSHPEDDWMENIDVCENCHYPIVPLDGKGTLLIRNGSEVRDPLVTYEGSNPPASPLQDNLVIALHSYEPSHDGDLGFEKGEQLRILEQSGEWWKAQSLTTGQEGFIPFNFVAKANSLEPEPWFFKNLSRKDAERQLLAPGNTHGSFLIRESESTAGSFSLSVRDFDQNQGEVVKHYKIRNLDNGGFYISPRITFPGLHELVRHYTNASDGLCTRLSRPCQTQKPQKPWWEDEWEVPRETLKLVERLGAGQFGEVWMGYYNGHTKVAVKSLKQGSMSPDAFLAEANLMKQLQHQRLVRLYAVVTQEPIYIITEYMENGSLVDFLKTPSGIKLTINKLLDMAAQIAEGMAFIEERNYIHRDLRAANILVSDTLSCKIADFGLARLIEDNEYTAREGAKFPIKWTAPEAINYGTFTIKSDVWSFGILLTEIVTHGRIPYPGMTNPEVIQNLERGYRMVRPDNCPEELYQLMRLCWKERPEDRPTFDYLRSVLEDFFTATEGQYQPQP

Compound | EC50 (Jurkat) | IC50 [1] | EC50 (tissue or blood) | EC50 (Homo sapiens)
Cc1nc(O)c2c(ccc3nc(Nc4c(Cl)cccc4Cl)n(C)c32)c1CC(=O)N1CCOCC1 | 660 nM | 120 nM |  | 
CCn1c(Nc2c(Cl)cccc2Cl)nc2ccc3c(C)c(C)nc(O)c3c21 |  | > 2500 nM |  | 
C=CC(O)c1nc(O)c2c(ccc3nc(Nc4c(Cl)cccc4Cl)n(C)c32)c1C (configuration not stated) | 1300 nM | 570 nM |  | 
Cc1c(CO)nc(O)c2c1ccc1nc(Nc3c(Cl)cccc3Cl)n(C)c12 | 240 nM | 770 nM |  | 
Cc1nc(O)c2c(ccc3nc(Nc4c(Cl)cccc4Cl)n(C)c32)c1CC(=O)N1CCN(C)CC1 | 1200 nM | 440 nM |  | 
Cc1c(/C=C/CN(C)Cc2ccccc2)nc(O)c2c1ccc1nc(Nc3c(Cl)cccc3Cl)n(C)c12 | 200 nM | 10 nM |  | 
Cc1nc(O)c2c(cc(-c3ccc(F)nc3F)c3nc(Nc4c(Cl)cccc4Cl)n(C)c32)c1C | 370 nM | 50 nM |  | 
Cc1c(CNCc2ccccc2)nc(O)c2c1ccc1nc(Nc3c(Cl)cccc3Cl)n(C)c12 | 4200 nM | 2000 nM |  | 
Cc1nc(O)c2c(ccc3nc(Nc4c(Cl)cccc4Cl)n(C)c32)c1CCCN1CCOCC1 | 300 nM | 110 nM |  | 
CCNC(=O)Cc1c(C)nc(O)c2c1ccc1nc(Nc3c(Cl)cccc3Cl)n(C)c12 | 600 nM | 460 nM |  | 
C=Cc1nc(O)c2c(ccc3nc(Nc4c(Cl)cccc4Cl)n(C)c32)c1C | 20 nM | 45 nM | 900 nM | 12000 nM
Cc1nc(O)c2c(ccc3nc(Nc4c(Cl)cccc4Cl)n(C)c32)c1CCO | 90 nM | 27 nM |  | 
Cc1c(/C=C/CN(C)C)nc(O)c2c1ccc1nc(Nc3c(Cl)cccc3Cl)n(C)c12 | 10 nM | 3 nM | 560 nM | 680 nM
COC(=O)c1c(C)nc(O)c2c1ccc1nc(Nc3c(Cl)cccc3Cl)n(C)c12 | 90 nM | 87 nM |  | 
Cc1nc(O)c2c(ccc3nc(Nc4c(Cl)cccc4Cl)n(C)c32)c1C | 130 nM | 23 nM |  | 1100 nM
Cc1c(/C=C/CN2CCCC2)nc(O)c2c1ccc1nc(Nc3c(Cl)cccc3Cl)n(C)c12 | 5 nM |  | 150 nM | 300 nM
